Results on one molecule are retold here after ChEMBL document CHEMBL3526114, “Histone deacetylase inhibitors increase human arylamine N-acetyltransferase-1 expression in human tumor cells” (Drug Metab Dispos, 2011).

The target of series [1] is T1, NAT1 (arylamine N-acetyltransferase 1) (Homo sapiens, UniProt P18440).
T1 sequence (P18440 whole entry): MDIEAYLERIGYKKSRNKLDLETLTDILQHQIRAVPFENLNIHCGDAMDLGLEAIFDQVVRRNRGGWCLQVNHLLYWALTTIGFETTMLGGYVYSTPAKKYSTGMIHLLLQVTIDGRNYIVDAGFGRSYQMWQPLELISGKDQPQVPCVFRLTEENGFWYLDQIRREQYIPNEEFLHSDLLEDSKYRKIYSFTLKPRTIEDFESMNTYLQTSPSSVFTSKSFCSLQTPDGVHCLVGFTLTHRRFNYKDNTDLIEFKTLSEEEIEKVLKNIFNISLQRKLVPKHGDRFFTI
Briefly: Increase in NAT1 enzyme activity in 40% confluent human HeLa cells at 0.5 uM using p-aminobenzoic acid substrate after 24 hrs by HPLC method relative to untreated control. The series is classed as ADME, cell-based. The following applies: probe p-aminobenzoic acid, read-out: FC. In a few lines:
(§1)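 HeLa seeded at 2 × 10⁵, 4 × 10⁵ or 6 × 10⁵ cells/well in 6-well plates (40, 80, 100% confluence at treatment). Treated with 0.5 μM TSA or vehicle for 24 hr. Sonicated lysates in 20 mM Tris pH 7.4, 1 mM EDTA, 1 mM DTT. NAT1 activity measured by HPLC with p-aminobenzoic acid substrate. Mean ± SEM, n = 3; Student's t-test versus vehicle.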

The test system of series [2] is HeLa. Kind of series: Effect on NAT1 mRNA stability in human HeLa cells assessed as slope of mRNA decay curve at 0.5 uM after 24 hrs in presence of transcription inhibitor actinomycin D by qPCR method (reference value: -0.78 +/- 0.09/hr).
The subject of series [3] is NATb promoter of NAT1. Briefly: Induction of NATb 3657 bp fragment upstream of exon 4 in human HeLa cells at 0.5 uM after 24 hrs by luciferase reporter gene assay. It counts as cell-based. The following applies: read-out: FC. In outline:
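HeLa seeded at 1.5 × 10⁵ cells/well and left overnight, then transfected (Lipofectamine 2000) with 1 µg of a deletion series of NATb promoter–firefly luciferase constructs (length = bp upstream of exon 4). After 4 hr, 0.5 µM TSA or DMSO for 24 hr; passive lysis buffer; luciferase read-out. Mean ± SEM, n = 3; t-test.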

The test system of series [4] is HeLa. Briefly: Induction of Sp1 recruitment to NATb promoter in human HeLa cells at 0.5 uM after 6 hrs by ChIP assay.
The test system of series [5] is HeLa. Briefly: Increase in NATa promoter activity in human HeLa cells at 0.5 uM after 24 hrs by qPCR method. It counts as ADME, cell-based.
The target of series [6] is T1, NAT1 (arylamine N-acetyltransferase 1). Briefly: Increase in NAT1 enzyme activity in 100% confluent human HeLa cells at 0.5 uM using p-aminobenzoic acid substrate after 24 hrs by HPLC method relative to untreated control. The following applies: probe p-aminobenzoic acid, read-out: FC. The series is classed as ADME, cell-based. In outline: as §1
For series [7] the target is unchanged. Kind of series: Increase in NAT1 enzyme activity in human HeLa cells at 0.5 uM using p-aminobenzoic acid substrate after 24 hrs by HPLC method relative to untreated control. It counts as ADME, cell-based. The following applies: probe p-aminobenzoic acid, read-out: FC. In outline: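 HeLa cultured in RPMI 1640 with 5% FBS and treated with 0.5 μM TSA or DMSO vehicle for 24 hr at 37°C. Cells washed with PBS and sonicated in 20 mM Tris pH 7.4, 1 mM EDTA, 1 mM DTT. Lysates assayed at once for NAT1 activity by HPLC with p-aminobenzoic acid substrate. Mean ± SEM, n = 3.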

Series [8] relates to HeLa. Briefly: Induction of Sp1 recruitment to NATb promoter in human HeLa cells nuclear extracts at 0.5 uM after 24 hrs by EMSA method. The series is classed as cell-based. In a few lines:
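Nuclear extracts from HeLa treated with 0.5 µM TSA or vehicle. 2 µg extract incubated with 1 × 10⁵ d.p.m. ³²P probe spanning the NATb Sp1 site, 30 min at room temperature, in binding buffer pH 7.9 with poly[d(I-C)]. Competition used 100-fold excess unlabelled wild-type or mutant probe; supershift used 2 µg Sp1 antibody. Run on 5% native PAGE at 4°C; phosphorimaging.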
In general terms: Mobility shift assays separate free from complexed probe on a gel.

Series [9] deals with HeLa. Briefly: Induction of acetylated histone H4 recruitment to NATb promoter in human HeLa cells at 0.5 uM after 6 hrs by ChIP assay.
For series [10], the system named is NATb promoter of NAT1. Kind of series: Induction of Sp1 recruitment to NATb promoter in human HeLa cells at 0.5 uM after 24 hrs by luciferase reporter gene assay. The series is classed as cell-based. To be noted: read-out: FC. (In general: In a reporter assay the amount or activity of a reporter protein is the signal.)
Series [11] concerns HeLa. Briefly: Increase in NATb promoter activity in human HeLa cells at 0.5 uM after 24 hrs by qPCR method. The series is classed as ADME, cell-based. In a few lines:
(§2)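 After 24 hr with 0.5 μM TSA or vehicle, HeLa NATb-derived NAT1 transcript quantified by qPCR. Cycling: 95°C 10 min, then 40 cycles (NATb) or 30 (β-actin) of 95°C 15 s, 50°C 20 s, 72°C. Single product checked by melt curve and gel. Normalised to β-actin; fold change by ΔΔCT. Mean ± SEM, n = 6; t-test.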
For orientation: In qPCR the cycle at which signal appears reflects the starting amount.

Series [12] concerns NAT1 mRNA. Kind of series: Increase in NAT1 mRNA expression in human HeLa cells at 0.5 uM after 24 hrs by qPCR method. The series is classed as ADME, cell-based. The following applies: read-out: FC. In a few lines: as §2
Series [13] deals with HeLa. Kind of series: Induction of NATb Sp1 site in human HeLa cells at 0.5 uM after 24 hrs by luciferase reporter gene assay. It counts as cell-based.
The subject of series [14] is NATb promoter of NAT1. Briefly: Induction of Sp1 (GC>TA) mutant recruitment to NATb promoter in human HeLa cells at 0.5 uM after 24 hrs by luciferase reporter gene assay. The series is classed as cell-based. The following applies: read-out: FC.

With `CC(/C=C/C(=O)NO)=C\[C@@H](C)C(=O)c1ccc(N(C)C)cc1` [TRICHOSTATIN], the fold induction at 24 h, 0.5 µM in series [1] was 4.1; in series [3], 18; in [6], less than 1.5; in series [7], 3.2; in series [10], 45; in [12], 25. The fold induction at 24 h, 0.5 µM in series [14] was less than 5. In addition, the Activity is -0.46 h⁻¹ in series [2]; “Toxic” in series [4]; “Non-toxic” in series [5]; “Toxic” in [8]; “Toxic” in [9]; “Toxic” in series [11]. Moreover, the Activity entry in series [13] is on record as “Toxic”.
